From PubChem
A selection: hits, their analogues and other compounds. The true share with any hit is near 3.7%.
Kir21 inh = Kir2.1 (mouse) channel inhibition; B-score at 10 µM; actives 0.85% (n = 310,000); HEK293-Kir2.1, FluxOR thallium flux fluorescence; active compounds read low;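 active = fluorescence ratio B-score at or below minus 3 SD of library scores, with starting-brightness B-score within 2 SD, cut at about -4.2 in these data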;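 note: channel flux triggered by added potassium and thallium sulfate stimulus; B-score of peak minus minimum fluorescence over baseline after thallium stimulus; more negative B-score means stronger Kir2.1 block with less thallium influx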
hERG rescue = hERG (human) protection from proarrhythmic block | CHO-hERG, FluxOR thallium flux, dofetilide IC70 present | activation (rescue from dofetilide block), less the hit threshold, % at 10 µM | actives 0.51% (n = 310,000) | AID 1511;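 active = activation above the mean of controls blocked by dofetilide plus 5 SD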;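 note: thallium influx through hERG after potassium depolarization seen as dye fluorescence rise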
KCNQ1 act = potentiates or activates the human KCNQ1 potassium channel; P51787; CHO-K1 KCNQ1, thallium flux FluxOR fluorescence; active compounds read high; B-score at 10 µM; actives 0.35% (n = 310,000); AID 2648;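 active = fluorescence ratio B-score, a plate-corrected score, at least three library SD, with initial intensity B-score within 5 SD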
Target sequence (P51787 whole entry, looked up): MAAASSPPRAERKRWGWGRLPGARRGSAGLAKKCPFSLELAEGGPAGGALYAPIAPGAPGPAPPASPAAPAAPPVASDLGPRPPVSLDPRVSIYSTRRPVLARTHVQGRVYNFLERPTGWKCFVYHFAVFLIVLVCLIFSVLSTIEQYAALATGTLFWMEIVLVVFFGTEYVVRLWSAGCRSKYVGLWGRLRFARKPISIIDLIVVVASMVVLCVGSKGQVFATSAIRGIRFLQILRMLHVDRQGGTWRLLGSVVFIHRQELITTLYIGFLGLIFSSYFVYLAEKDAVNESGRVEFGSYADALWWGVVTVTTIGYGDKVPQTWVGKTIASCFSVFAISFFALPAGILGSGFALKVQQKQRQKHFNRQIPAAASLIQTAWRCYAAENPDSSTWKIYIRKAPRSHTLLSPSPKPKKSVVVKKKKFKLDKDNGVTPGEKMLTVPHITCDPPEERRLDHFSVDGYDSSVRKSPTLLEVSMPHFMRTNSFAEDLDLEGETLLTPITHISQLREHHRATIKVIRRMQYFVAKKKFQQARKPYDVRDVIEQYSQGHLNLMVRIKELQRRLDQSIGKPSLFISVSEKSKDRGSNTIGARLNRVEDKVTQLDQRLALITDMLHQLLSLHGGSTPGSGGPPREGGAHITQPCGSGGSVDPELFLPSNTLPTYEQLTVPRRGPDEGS
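Assay system: stable KCNQ1 CHO-K1 line; medium: assay buffer, equal DMSO in all wells; timing: 90 min dye loading and 20 min compound exposure, both at room temperature; technique: kinetic FluxOR thallium fluorescence, 10-s 1-Hz baseline, 110-s post-stimulus read; read-out basis: B score of baseline-normalized fluorescence ratio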
KCNQ1 inh = inhibitors of human KCNQ1 potassium channel | P51787 | CHO-K1 KCNQ1, FluxOR thallium flux fluorescence; active compounds read high | B-score at 10 µM | actives 1.3% (n = 310,000);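 active = compounds whose thallium flux B-score, printed positive for inhibition, exceeds three library SD while starting fluorescence stays within three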;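 note: channel opened by potassium depolarization with thallium stimulus after 20 min compound exposure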
KCNK3 inh = human KCNK3 channel inhibition, primary screen. O14649. CHO-KCNK3 thallium flux, FluxOR fluorescence; active compounds read low. B-score at 10 µM. actives 0.84% (n = 340,000);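 active = B-score under library mean minus 4 SD, starting fluorescence ratio at most library mean plus 5 SD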;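 note: more negative B-score means stronger inhibition of thallium flux through KCNK3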
KCNK9 block = blocks the human KCNK9 two-pore domain potassium channel; Q9NPC2; HEK293 KCNK9, FluxOR thallium flux fluorescence; active compounds read low; B-score at 10 µM; actives 1.2% (n = 310,000); AID 488922;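 active = ratio B-score over 3 SD below the library mean, with starting fluorescence within 5 SD of its mean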;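 note: negative B-score means less thallium flux so channel inhibition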
KCNK9 block conf = human KCNK9 inhibitor confirmation; shares compounds with KCNK9 block; HEK293 KCNK9 cells, FluxOR thallium flux fluorescence; inhibition, % at 10 µM; actives 43% (n = 4,900); AID 492992;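 active = thallium signal inhibited by more than 5 SD of the compound-free buffer control wells, on both duplicate plates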;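 note: 0% = assay buffer control wells without compound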
Kir2-1 spec = mouse Kir2.1 off-target activity of KCNK9 modulators; shares compounds with KCNK9 block; Kir2.1 cells, FluxOR thallium flux fluorescence; inhibition, % at 10 µM; actives 4% (n = 4,900);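 active = thallium signal drop more than 5 SD beyond the mean of the no-compound control wells, seen in both duplicate plates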;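 note: signal is fluorescence rise after thallium addition divided by baseline fluorescence; plate controls were assay buffer only for no effect and full block by chlorpromazine control for full effect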
KCNK9 uninduced = non-induced cell nonspecific activity of KCNK9 modulators | shares compounds with KCNK9 block | non-induced KCNK9-HEK293, FluxOR thallium flux | inhibition, % at 10 µM | actives 40% (n = 4,900) | AID 492997;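 active = thallium signal drop beyond 5 SD of the untreated control mean, on both duplicate plates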;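 note: plate controls were buffer only IC0 wells for no effect and SID17386958 at its maximal inhibitory level for full effect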
Numbers without * were called inactive; i = inactive; / = no result given.

SMILES	Kir21 inh	hERG rescue	KCNQ1 act	KCNQ1 inh	KCNK3 inh	KCNK9 block	KCNK9 block conf	Kir2-1 spec	KCNK9 uninduced
Cc1onc(-c2c(F)cccc2Cl)c1C(=O)ONC(=O)c1ccccc1	-1.2	-7	i	i	i	i	/	/	/
O=C(NNC(=S)NC(=O)c1ccc(Br)cc1)c1ccc([N+](=O)[O-])cc1	0.05	-11	i	i	i	i	/	/	/
CCOC(=O)/C(=N\Nc1ccc(Br)cc1)N1CC(C)OC(C)C1 (stereo not drawn)	1.9	-11	i	i	i	-18*	75%*	i	44%*
Cc1cccc(C2NC(c3cccc(C)c3)C([N+](=O)[O-])C(C)(C)C2[N+](=O)[O-])c1 (stereo not drawn)	0.65	-1	i	i	i	i	i	i	i
Oc1[nH]c2ccccc2c1N=NC(=S)N1CCOCC1	1.5	-21	i	i	i	-13*	54%*	i	45%*
C/C(=N\NC(=S)NCCc1ccccc1)c1ccc(Cl)cc1Cl	0.3	-2	i	i	i	i	i	i	i
COc1ccc(CCNC(=O)Cn2c(=O)n(-c3ccc(C)c(F)c3)c(=O)c3sccc32)cc1OC	-0.78	-10	i	i	i	i	/	/	/
CCCN1CCC(=O)N(CCSc2ccccc2)CC1	0.81	2	i	i	i	i	/	/	/
O=C(NC1CCCCCC1)c1ccc(Br)o1	-0.17	-1	i	i	i	i	/	/	/
O=C(CSc1nnc2ccccn12)NNC(=O)c1ccccc1F	/	/	/	/	i	/	/	/	/
CC(C)C1CC(CCNCc2ccc(N(C)C)cc2)(c2ccccc2)CCO1 (stereo not drawn)	-2.4	-7	i	i	i	i	/	/	/
Cc1ccsc1C(=O)C1CCCN(Cc2cc(F)ccc2-n2cccn2)C1 (stereo not drawn)	-0.6	-11	i	i	i	i	i	i	i
N#Cc1cccc(N=c2ssnc2Cl)c1	-2	5.2*	i	i	i	i	i	i	i
COc1ccc(C2c3ccc4ccccc4c3Oc3ncn(CCCO)c(=N)c32)cc1 (stereo not drawn)	-2.9	-20	i	i	i	i	/	/	/
COc1cccc(C(=O)NCC(c2ccco2)N2CCc3ccccc3C2)c1 (stereo not drawn)	0.14	-6	i	i	i	-10*	38%*	i	i
CC1(C)Cc2c(cnn2-c2ccccc2)C(NC(=O)CCCN2CCCCC2=O)C1 (stereo not drawn)	-1.3	-2	i	i	i	i	/	/	/
CSc1nc(O)cc(=O)n1-c1ccc(F)cc1	-1.4	-14	i	i	i	i	/	/	/
COc1cc(CN(C)CC2CCCN(CCc3ccccc3F)C2)cc(Cl)c1OC (stereo not drawn)	-4.9*	-4	i	i	i	i	i	i	i
CC1CC(C)CN(C(=O)c2ccc(C(=O)c3ccccc3)cc2)C1 (stereo not drawn)	1.6	-13	i	i	i	i	i	i	i
CC(C)(C)c1ccc(Cn2cnc(-c3ccc([N+](=O)[O-])cc3)c2)cc1	-0.81	-8	i	i	i	i	i	i	i
O=C(Nc1nnc(C2CC2)s1)c1cc(-c2ccccc2)nn1-c1ccccc1	-0.18	-6	i	i	i	-9.4*	30%*	i	i
COc1ccc(CCNC(=O)c2ccc(NC(=O)CC3SC(N4CCCC4)=NC3=O)cc2)cc1OC (stereo not drawn)	/	/	/	/	i	/	/	/	/
Cc1cccc(S(=O)(=O)c2c(C)cc(C)[nH]c2=O)c1	0.64	-5	i	i	i	i	/	/	/
CC1Cc2nc(SCC(=O)Nc3ccc4c(c3)OCO4)n(CCc3ccccc3)c(=O)c2S1 (stereo not drawn)	-1.9	-10	i	i	i	-12*	58%*	i	i
CCc1cccc(CC)c1NC(=O)COC(=O)C1(C)CC1(Cl)Cl (stereo not drawn)	-1.2	-13	i	i	i	i	/	/	/
SMILES	Kir21 inh	hERG rescue	KCNQ1 act	KCNQ1 inh	KCNK3 inh	KCNK9 block	KCNK9 block conf	Kir2-1 spec	KCNK9 uninduced
CCCc1cc(=O)oc2cc(OCC(=O)NCCc3c[nH]c4ccccc34)ccc12	-0.28	-3	i	i	i	i	/	/	/
COc1ccc(Br)cc1C(=O)Nc1ccccc1-c1ccccc1	2	-3	i	i	i	-10*	52%*	i	42%*
OCC1(Cc2ccccc2C(F)(F)F)CCN(Cc2ccc3c(c2)CCO3)CC1	-2.7	-10	i	i	i	i	i	i	i
CC(SC1=Nc2ccccc2C2CC=NN12)C(=O)NC1(C#N)CCCCC1 (stereo not drawn)	-4.6*	-17	i	i	i	-10*	46%*	i	42%*
C=CCOc1c(Br)cc(/C=N/NC(N)=O)cc1OC	0.88	-6	i	i	i	i	/	/	/
Nc1nc(=O)n(C2CCCCO2)cc1Br (stereo not drawn)	/	/	/	/	i	/	/	/	/
CC(C)CC(=O)NC(Nc1ccccc1F)C(Cl)(Cl)Cl (stereo not drawn)	-2.5	-6	i	i	i	i	/	/	/
O=C(CN1C(=O)S/C(=C\C=C\c2ccccc2)C1=O)Nc1ccccc1C(=O)O	0.3	-7	i	i	i	i	i	i	i
COc1ccc([N+](=O)[O-])cc1NC(=O)C(C)N(C)Cc1ccc(Br)cc1 (stereo not drawn)	-2.5	-12	i	i	i	-8.6*	31%*	i	38%*
CN(Cc1ccccc1)C(=O)COC(=O)c1ccccc1NS(=O)(=O)c1cccc(N)c1	-0.96	-7	i	i	i	i	/	/	/
COC(=O)C1=C(C)N(Cc2ccccc2)C(=O)/C1=C\c1ccco1	-0.29	-6	i	i	i	i	/	/	/
N#C/C(=C\c1c(F)cccc1Cl)C(=O)NC1CC1	-0.38	-17	i	i	i	i	/	/	/
Cc1c(CCC(=O)O)c(=O)oc2c(C)c(OCc3cc4c(cc3Cl)OCO4)ccc12	0.51	-4	i	i	i	i	/	/	/
